Screening results as filed in PubChem BioAssay.
Hits are enriched below; roughly 3.5% of the tested compounds scored in any of these assays.
MrgX1 ag: agonists of human MrgX1 receptor, primary screen, HEK293 cells, Fluo-4 calcium flux; Mas-related G-protein coupled receptor member X1 (Homo sapiens), Q96LB2; Fluo-4 calcium fluorescence, agonist mode; active compounds read high; B-score at 10 µM; 0.44% of 310,000 active; AID 588627, 2011;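 active = calcium response B-score plate-corrected fluorescence ratio at least 3 library SD, with starting fluorescence B-score inside 5 SD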
Target sequence (Q96LB2 whole entry, looked up): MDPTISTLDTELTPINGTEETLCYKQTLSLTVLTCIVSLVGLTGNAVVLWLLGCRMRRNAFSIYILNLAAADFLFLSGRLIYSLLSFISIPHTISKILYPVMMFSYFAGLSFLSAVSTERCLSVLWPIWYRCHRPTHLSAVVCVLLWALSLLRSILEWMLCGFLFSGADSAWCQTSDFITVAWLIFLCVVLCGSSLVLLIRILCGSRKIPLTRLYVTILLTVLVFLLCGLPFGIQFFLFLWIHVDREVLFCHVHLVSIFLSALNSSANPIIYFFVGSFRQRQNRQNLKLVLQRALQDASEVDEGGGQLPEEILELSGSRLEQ
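Assay system: MrgX1-expressing HEK293 cells / Amount: fifteen thousand cells per well / Doses: test compound in the initial addition of three / Timing: cells plated overnight, dye loaded 0.5 h 37 °C, 0.5 h room temperature / Technique: kinetic calcium dye fluorescence, Fluo-4 NW / Control set: positive and negative controls per plate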
MrgX1 antagonist: antagonists of human MrgX1 receptor, primary screen, HEK293 cells, Fluo-4 calcium flux; AID 588676, 2011; 1.3% of 310,000 active; B-score at 10 µM; Mas-related G-protein coupled receptor member X1 (Homo sapiens), Q96LB2; BAM8-22 antagonism; active compounds read low;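 active = calcium-response B-score plate-corrected more than 3 library SD below zero, starting fluorescence within 5 deviations, no agonist response on first addition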;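 also: peak minus trough fluorescence over baseline after final BAM8-22 challenge near maximal dose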
MrgX1 PAM: positive allosteric modulators of MrgX1, primary screen, HEK293 cells, Fluo-4 calcium flux; B-score at 10 µM; 0.63% of 310,000 active; FDSS; active compounds read high;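 active = plate-corrected calcium response at least 3 library SD above typical, normal starting fluorescence, not activating the receptor alone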;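 also: compound read alongside a low EC10 to EC30 dose of BAM8-22 agonist; peak minus trough fluorescence over baseline measured at the second addition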
RGS4 block: RGS4 inhibitors, primary screen, cell-based, HEK293 M3R inducible RGS4, calcium flux | Regulator of G-protein signaling 4 (Homo sapiens), P49798 | Fluo-4 calcium flux; active compounds read high; triggered by carbachol at its EC20 | B-score at 10 µM | 0.45% of 310,000 active;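 active = B-score, a plate-corrected calcium signal, over three deviations above library mean, with baseline fluorescence within five deviations of library mean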;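 also: RGS4 expression induced by doxycycline in cells with stable M3 receptor; B-score is computed from the integrated fluorescence ratio over baseline after carbachol; higher B-score means a larger calcium signal and so more RGS4 inhibition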
Target sequence (P49798 whole entry, looked up): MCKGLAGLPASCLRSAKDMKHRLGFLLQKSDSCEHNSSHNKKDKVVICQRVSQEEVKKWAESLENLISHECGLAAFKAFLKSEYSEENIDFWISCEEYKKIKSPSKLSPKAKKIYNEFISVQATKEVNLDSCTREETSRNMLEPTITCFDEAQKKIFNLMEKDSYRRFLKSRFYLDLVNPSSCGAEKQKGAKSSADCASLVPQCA
RGS4 act: RGS4 potentiators or activators, primary screen, cell-based, HEK293 M3R inducible RGS4, calcium flux. B-score at 10 µM. AID 463111, 2010. carbachol calcium flux Fluo4; active compounds read low. 0.92% of 310,000 active;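 active = B-score of the integrated calcium signal more than 4 SD below the library mean, with starting fluorescence not abnormally high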;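 also: negative B-score means reduced calcium response which marks RGS4 activation or potentiation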
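test system = HEK293 cells with stable M3R and inducible RGS4 | schedule = recording 10 s baseline at 1 Hz, 100 s post-agonist | technique = Fluo4-AM (2 µM) calcium-flux fluorescence, kinetic read | measure = Agonist-evoked peak-minus-minimum fluorescence over baseline, integrated ratio, B score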
MrgX1 PAM conf: MrgX1 positive allosteric modulators, duplicate retest, confirmation, HEK293 cells, Fluo-4 calcium flux. shares compounds with MrgX1 PAM. Fluo-4 calcium fluorescence, FDSS. activation (ratio percentage), % at 10 µM. 13% of 1,200 active. AID 602413, 2012;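 active = ratio at least 3 SD above the weak peptide control, stable starting fluorescence, no direct agonism earlier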;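 also: compound followed by low BAM8-22 agonist challenge near EC20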
HEK293 Ca flux: nonspecific calcium signal in parental HEK293, confirmation, counter-screen for MrgX1 antagonist project, parental HEK293 cells, Fluo-4 calcium flux; shares compounds with MrgX1 antagonist; Fluo-4 calcium fluorescence, FDSS; AID 624111, 2012; fluorescence ratio F(max-min)/F0 at 10 µM; 2% of 4,000 active;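 active = duplicate-averaged calcium fluorescence ratio at least three times the standard deviation of buffer wells, a nonspecific response in parental cells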
HEK293 Ca counter: calcium response in parental HEK293 cells, primary screen, counter-screen for MrgX1 allosteric activator project, cell-based, Fluo-4 calcium flux, duplicate; shares compounds with MrgX1 antagonist; Fluo-4 fluorescence ratio; active compounds read high; fluorescence ratio F(max-min)/F0 at 10 µM; 0.4% of 4,000 active;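 active = calcium fluorescence ratio, averaged over duplicates, at least 3 SD of the buffer-well ratio, meaning a nonspecific response in receptor-free cells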;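 also: untransfected parental HEK293 lacking MrgX1 used as counterscreen for MrgX1 allosteric activators; fluorescence change taken during the second addition on a kinetic imager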
HEK293 Ca cntr2: calcium response in parental HEK293 cells, primary screen, counter-screen for MrgX1 agonist project, cell-based, Fluo-4 calcium flux, duplicate, agonist mode; shares compounds with MrgX1 antagonist; Fluo-4 calcium fluorescence (FDSS); active compounds read high; fluorescence ratio F(max-min)/F0 at 10 µM; 8.7% of 4,000 active; AID 624115, 2012;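 active = calcium fluorescence ratio at least three times the spread of buffer wells, meaning a non-specific response in parental cells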
The depositor's hits bear a star; i = inactive; / = no result shown.

SMILES	MrgX1 ag	MrgX1 antagonist	MrgX1 PAM	RGS4 block	RGS4 act	MrgX1 PAM conf	HEK293 Ca flux	HEK293 Ca counter	HEK293 Ca cntr2
COCCCNC(=O)CC1Oc2ccccc2NC1=O (centres undefined)	i	i	i	i	i	/	/	/	/
COc1ccccc1-n1cnnc1SCc1csc(-c2ccccc2)n1	i	i	i	/	/	/	/	/	/
CC1CCCN(S(=O)(=O)c2ccc(C(=O)Nc3nnc(-c4ccccc4Cl)o3)cc2)C1 (centres undefined)	i	i	8.73*	i	i	i	i	i	i
NC(=O)c1c(NC(=O)C2c3ccccc3Oc3ccccc32)sc2c1CCCCC2	i	i	13*	i	i	i	i	i	i
CCOC(=O)c1ccc(-n2c(CCC(=O)O)ccc2-c2cccs2)cc1	i	i	i	i	i	/	/	/	/
CCCCN(C(=O)c1cccc(-n2cccc2)c1)c1c(N)n(Cc2ccccc2)c(=O)[nH]c1=O	i	i	i	i	i	/	/	/	/
O/N=C/c1cn(-c2ccccc2)nc1-c1ccccc1	i	i	i	i	i	/	/	/	/
Cc1cccc(N=C2CSC(=O)N2)c1	i	i	7.39*	i	i	i	i	i	i
CCN(c1ccccc1)S(=O)(=O)c1ccc(Cl)nc1	i	i	9.38*	i	i	i	i	i	i
O=C(O)c1cccc(N2C(=O)c3ccc(Oc4ccc(Cl)cc4)cc3C2=O)c1	i	i	i	i	i	/	/	/	/
O=C(N/N=C/C1=C(N2CCOCC2)C(=C\c2ccccc2)/CC1)Nc1ccccc1	i	i	i	i	i	/	/	/	/
Cc1sc2ncn(CCn3cnc4sc(C)c(C)c4c3=O)c(=O)c2c1C	i	i	13.5*	i	i	i	i	i	i
CC1CCCC(C)N1C(=O)CNCc1ccc2c(c1)OCO2 (centres undefined)	i	i	i	i	i	/	/	/	/
COCC1CCCN(Cc2nc(C(c3ccccc3)c3ccccc3)no2)C1 (centres undefined)	i	i	13.9*	i	i	10.3%*	i	i	i
COC(=O)c1ccc(OC(=O)c2ccncc2)cc1O	i	i	i	i	i	/	/	/	/
O=C(Nc1nccs1)C1C2/C=C\CCCCC21 (centres undefined)	i	i	12*	i	i	i	i	i	i
COc1ccc2[nH]c(=O)c(CN(Cc3ccccc3)Cc3nnnn3CC3CCCO3)cc2c1 (centres undefined)	i	i	i	i	i	/	/	/	/
CCOc1ccc(C(=O)NCC(=O)OCC(=O)N2CCC(C)CC2)cc1	i	i	8.04*	i	i	i	i	i	i
CCOC(=O)c1sc(NC(=O)c2ccccc2C(=O)O)c(C(=O)OCC)c1C	i	i	13.1*	i	i	i	i	i	i
Cc1ccc(C2=NC3(CCCC3)NC2=S)cc1	i	i	i	i	i	/	/	/	/
COc1ccc2[nH]c(=O)c(CN(Cc3cccnc3)Cc3nnnn3CC3CCCO3)cc2c1 (centres undefined)	i	i	26.2*	i	i	i	i	i	i
Cc1ccc(S(=O)(=O)Nc2ncccn2)cc1	i	i	i	i	i	/	/	/	/
CCc1nc2ccc(C(=O)N(C)CC(=O)Nc3ccc(Cl)c(C(F)(F)F)c3)cc2nc1CC	i	i	13.7*	i	i	i	i	i	i
CC(=O)Cc1nsc(NC(=O)c2ccc(-c3cccc(Cl)c3)o2)n1	i	i	12.9*	i	i	14.9%*	i	i	i
O=C(NCc1ccco1)c1ccc(-c2csnn2)cc1	i	i	i	i	i	/	/	/	/
SMILES	MrgX1 ag	MrgX1 antagonist	MrgX1 PAM	RGS4 block	RGS4 act	MrgX1 PAM conf	HEK293 Ca flux	HEK293 Ca counter	HEK293 Ca cntr2
O=C(O)CN1CCCCC1	i	i	9.66*	i	i	i	i	i	i
COc1ccc(CC(=O)NC(C)(C)C)cc1S(=O)(=O)N1CCOCC1	i	i	i	i	i	/	/	/	/
NC(=O)C1CCN(C(=O)COCc2cc(-c3ccc4c(c3)OCO4)on2)CC1	i	i	17*	i	i	i	i	i	i
O=C(c1ccncc1)c1ccc(N2CCN(C3CC(=O)N(Cc4cccs4)C3=O)CC2)cc1 (centres undefined)	i	i	6.88*	i	i	i	i	i	i
COc1ccc2c(c1)cc(C)c1nnc(SCC(=O)N(C)c3nc(-c4ccccc4)cs3)n12	i	i	20.1*	i	i	i	i	i	i
Cc1ccc(Nc2nnc(SCC3CCCCO3)s2)cc1 (centres undefined)	i	i	8.55*	i	i	i	i	i	i
O=S(=O)(c1ccc2c(c1)OCCO2)N1CCC(O)(c2ccc(Cl)cc2)CC1	i	i	i	i	i	/	/	/	/
O=C(NNC(=S)NC(=O)c1ccc(Br)cc1)c1ccc([N+](=O)[O-])cc1	i	i	i	i	i	/	/	/	/
O=C(Nc1cccc(Cl)c1N1CCCC1)c1ccc([N+](=O)[O-])o1	i	i	i	i	i	/	/	/	/
CC(C)(C)c1nnc(NC(=O)CCS(=O)(=O)c2ccccc2)s1	i	i	42.5*	i	i	i	i	i	i
Cc1ccccc1N1C(=O)C2C3CCC(O3)C2C1=O (centres undefined)	i	i	18.7*	i	i	i	i	i	i
